In ChEMBL document CHEMBL4387722:

Legend:
[1] = target: T1, Tyrosine-protein phosphatase non-receptor type 1 (Homo sapiens, UniProt P18031); assay: Inhibition of human PTPN1 expressed in Escherichia coli Rosetta 2 (DE3) using pNPP as substrate after 45 mins by spectrophotometric method
T1 sequence (P18031 whole entry): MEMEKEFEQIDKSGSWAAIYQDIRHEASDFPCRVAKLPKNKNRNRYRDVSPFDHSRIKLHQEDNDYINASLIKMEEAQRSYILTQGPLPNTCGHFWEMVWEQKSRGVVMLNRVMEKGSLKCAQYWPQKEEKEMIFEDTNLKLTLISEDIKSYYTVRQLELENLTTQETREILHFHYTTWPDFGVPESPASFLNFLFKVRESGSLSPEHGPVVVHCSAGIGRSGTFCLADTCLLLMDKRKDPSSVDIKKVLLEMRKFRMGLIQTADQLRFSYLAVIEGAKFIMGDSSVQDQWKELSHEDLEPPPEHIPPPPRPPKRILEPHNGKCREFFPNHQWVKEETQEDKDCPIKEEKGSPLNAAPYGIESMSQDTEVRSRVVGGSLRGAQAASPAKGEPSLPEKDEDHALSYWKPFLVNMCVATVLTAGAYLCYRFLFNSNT

[2] = Inhibition of refolded rhodanese (unknown origin) preincubated with Escherichia coli GroEL/GroES for 60 mins by measuring rhodanese enzyme activity followed by compound addition by Fe(SCN)3 dye based spectrometric analysis; design: species or system Homo sapiens
[3] = target: T2, Tyrosine-protein phosphatase non-receptor type 2 (Homo sapiens, UniProt P17706); assay: Inhibition of human PTPN2 expressed in Escherichia coli Rosetta 2 (DE3) using pNPP as substrate after 45 mins by spectrophotometric method
T2 sequence (P17706 whole entry): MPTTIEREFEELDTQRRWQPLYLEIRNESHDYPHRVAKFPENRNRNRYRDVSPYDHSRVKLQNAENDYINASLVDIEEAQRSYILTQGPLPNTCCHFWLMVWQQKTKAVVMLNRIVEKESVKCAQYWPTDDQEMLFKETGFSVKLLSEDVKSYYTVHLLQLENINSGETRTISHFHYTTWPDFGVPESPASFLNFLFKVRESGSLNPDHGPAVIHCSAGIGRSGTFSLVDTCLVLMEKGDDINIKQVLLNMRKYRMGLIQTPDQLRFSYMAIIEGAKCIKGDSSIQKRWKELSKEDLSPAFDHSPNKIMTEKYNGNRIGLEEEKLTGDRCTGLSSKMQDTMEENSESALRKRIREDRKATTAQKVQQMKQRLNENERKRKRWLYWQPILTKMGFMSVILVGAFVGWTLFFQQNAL

[4] = tested on: Mycobacterium tuberculosis; assay: Antitubercular activity against Mycobacterium tuberculosis H37Rv after 5 days at 200 uM relative to control; format: functional; settings: 120 h
Summary of the method: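 M. tuberculosis grown in liquid culture with compound at a fixed 200 μM for 5 days. Growth inhibition expressed as percent of control.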

[5] = Cytotoxicity against human HEK293 cells assessed as reduction in cell viability after 48 hrs by Alamar blue assay; format: cell-based
Summary of the method: (§1)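 Alamar Blue viability read-out. Human liver (THLE-3) and kidney (HEK 293) cells incubated with compound for 48 h. Tested in dose-response to derive CC50.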

[6] = target: T3, Phosphotyrosine protein phosphatase (Mycobacterium tuberculosis, UniProt A0A045ISB3); assay: Inhibition of Mycobacterium tuberculosis His-tagged PtpB expressed in Escherichia coli Rosetta 2 (DE3) using pNPP as substrate after 30 mins by spectrophotometric method
T3 sequence (A0A045ISB3 whole entry): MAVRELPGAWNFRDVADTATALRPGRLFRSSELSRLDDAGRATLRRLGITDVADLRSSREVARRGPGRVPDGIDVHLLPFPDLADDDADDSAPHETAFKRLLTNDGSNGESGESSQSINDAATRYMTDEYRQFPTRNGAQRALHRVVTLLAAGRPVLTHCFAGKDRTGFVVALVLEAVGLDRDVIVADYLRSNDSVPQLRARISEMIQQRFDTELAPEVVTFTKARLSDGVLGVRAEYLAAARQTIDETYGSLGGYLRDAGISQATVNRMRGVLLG

[7] = target: T4, Tyrosine-protein phosphatase non-receptor type 5 (Homo sapiens, UniProt P54829); assay: Inhibition of human PTPN5 expressed in Escherichia coli Rosetta 2 (DE3) using pNPP as substrate after 45 mins by spectrophotometric method
T4 sequence (P54829 whole entry): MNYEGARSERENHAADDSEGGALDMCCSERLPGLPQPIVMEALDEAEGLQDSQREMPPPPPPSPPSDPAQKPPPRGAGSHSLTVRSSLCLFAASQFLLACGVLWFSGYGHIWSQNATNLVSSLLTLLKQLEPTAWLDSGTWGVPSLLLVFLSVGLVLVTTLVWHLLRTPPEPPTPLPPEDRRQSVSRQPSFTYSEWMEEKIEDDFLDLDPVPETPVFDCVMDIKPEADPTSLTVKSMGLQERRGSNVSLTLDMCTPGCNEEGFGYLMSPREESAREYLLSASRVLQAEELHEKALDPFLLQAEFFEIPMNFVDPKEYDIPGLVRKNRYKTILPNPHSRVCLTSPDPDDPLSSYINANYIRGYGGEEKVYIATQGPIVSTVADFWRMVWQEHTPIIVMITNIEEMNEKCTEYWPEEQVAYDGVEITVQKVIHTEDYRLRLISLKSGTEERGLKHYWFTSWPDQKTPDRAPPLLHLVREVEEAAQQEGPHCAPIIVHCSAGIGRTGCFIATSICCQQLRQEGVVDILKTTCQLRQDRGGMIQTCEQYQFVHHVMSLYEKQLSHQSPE

[8] = target: HSP60/HSP10 (Homo sapiens, UniProt P10809); assay: Inhibition of human HSP60 expressed in Escherichia coli Rosetta 2(DE3)/human HSP10 expressed in Escherichia coli Rosetta 2(DE3) pLysS cells assessed as reduction in HSP60/HSP10-mediated denatured pig heart mitochondrial MDH refolding by measuring MDH enzyme activity using sodium mesoxalate as substrate after 40 to 60 mins by spectrometric analysis
HSP60/HSP10, sequence (P10809 whole entry): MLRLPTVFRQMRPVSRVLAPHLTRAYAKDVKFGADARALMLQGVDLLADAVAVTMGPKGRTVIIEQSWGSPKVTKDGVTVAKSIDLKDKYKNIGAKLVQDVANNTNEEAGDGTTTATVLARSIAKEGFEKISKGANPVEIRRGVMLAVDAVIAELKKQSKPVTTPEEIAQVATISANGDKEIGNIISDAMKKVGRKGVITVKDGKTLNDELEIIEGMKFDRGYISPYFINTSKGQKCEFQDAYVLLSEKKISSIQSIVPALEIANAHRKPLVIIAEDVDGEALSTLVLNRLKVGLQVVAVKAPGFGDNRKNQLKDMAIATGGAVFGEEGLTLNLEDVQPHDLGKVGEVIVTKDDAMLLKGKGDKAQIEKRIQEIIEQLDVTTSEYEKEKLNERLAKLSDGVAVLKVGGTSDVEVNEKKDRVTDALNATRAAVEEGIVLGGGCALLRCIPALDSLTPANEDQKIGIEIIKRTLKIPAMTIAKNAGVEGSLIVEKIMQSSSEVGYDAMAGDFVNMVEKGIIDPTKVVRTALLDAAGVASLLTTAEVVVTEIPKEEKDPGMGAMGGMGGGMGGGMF
HSP60/HSP10, sequence (P61604 whole entry, further chain): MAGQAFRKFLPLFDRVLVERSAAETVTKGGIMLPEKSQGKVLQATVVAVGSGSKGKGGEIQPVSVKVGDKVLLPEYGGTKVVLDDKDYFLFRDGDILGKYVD

[9] = Cytotoxicity against human THLE3 cells assessed as reduction in cell viability after 48 hrs by Alamar blue assay; format: cell-based; summary of the method: as §1
[10] = tested on: Mycobacterium tuberculosis; assay: Antitubercular activity against Mycobacterium tuberculosis H37Rv after 5 days; format: functional, organism-based; settings: 120 h
[11] = target: T5, Malate dehydrogenase, mitochondrial (Sus scrofa, UniProt P00346); assay: Inhibition of refolded pig heart mitochondrial MDH preincubated with Escherichia coli GroEL/GroES for 45 mins using sodium mesoxalate as substrate followed by compound addition and measured after 20 to 30 mins by spectrometric analysis
T5 sequence (P00346 whole entry): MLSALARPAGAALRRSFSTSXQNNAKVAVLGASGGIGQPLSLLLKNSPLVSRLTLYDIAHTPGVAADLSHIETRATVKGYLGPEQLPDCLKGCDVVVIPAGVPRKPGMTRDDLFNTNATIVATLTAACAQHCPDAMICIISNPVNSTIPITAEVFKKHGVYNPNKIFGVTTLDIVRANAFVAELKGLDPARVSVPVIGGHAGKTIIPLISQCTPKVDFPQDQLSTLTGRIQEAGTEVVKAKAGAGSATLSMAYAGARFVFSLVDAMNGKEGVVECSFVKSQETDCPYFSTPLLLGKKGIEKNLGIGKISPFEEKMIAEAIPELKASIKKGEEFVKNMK

SMILES | IC50 [1] [µM] | IC50 [2] [µM] | IC50 [3] [µM] | inhibition at 200 µM [4] [%] | CC50 at 48 h [5] [µM] | IC50 [6] [µM] | IC50 [7] [µM] | IC50 [8] [µM] | CC50 at 48 h [9] [µM] | EC50 [10] [µM] | IC50 [11] [µM]
O=S(=O)(Nc1ccc(-c2nc3ccccc3o2)cc1)c1cccc(O)c1 | > 100 | > 100 | > 100 | 61 | > 100 | 79 | 84 | 62 | 97 | 189 | > 63
Cc1cccc(S(=O)(=O)Nc2ccc3oc(-c4ccccc4)nc3c2)c1 | 53 | > 100 | 57 | 82 | 69 | 63 | 39 | > 100 | 38 | 161 | > 63
COc1ccc(S(=O)(=O)Nc2ccc3oc(-c4ccccc4)nc3c2)cc1 | 46 | > 100 | 50 | 75 | 91 | 73 | 37 | > 100 | 53 | 167 | > 63
COc1cccc(S(=O)(=O)Nc2ccc(-c3nc4ccccc4o3)cc2)c1 | 51 | > 100 | 67 | 74 | > 100 | 67 | 48 | 80 | 84 | 156 | > 63
CS(=O)(=O)Nc1ccc(-c2nc3cc(NS(C)(=O)=O)ccc3o2)cc1 | > 100 |  | > 100 | 62 |  | > 100 | > 100 |  |  | > 200 | 
COc1ccc(S(=O)(=O)Nc2ccc(-c3nc4ccccc4o3)cc2)cc1 | 42 | > 100 | 53 | 72 | > 100 | 61 | 45 | > 100 | 86 | 179 | > 63
O=S(=O)(Nc1ccc2oc(-c3ccccc3)nc2c1)c1cccc(F)c1 | 71 | > 100 | > 100 | 56 | 68 | 93 | 42 | > 100 | 41 | > 200 | > 63
N#Cc1ccccc1S(=O)(=O)Nc1ccc(-c2nc3cc(NS(=O)(=O)c4ccccc4C#N)ccc3o2)cc1 | 56 |  | 69 | 85 |  | 18 | 47 |  |  | 113 | 
Nc1ccc(S(=O)(=O)Nc2ccc(-c3nc4cc(NS(=O)(=O)c5ccc(N)cc5)ccc4o3)cc2)cc1 | 27 |  | 32 | 51 |  | 16 | 41 |  |  | > 200 | 
O=S(=O)(Nc1ccc(-c2nc3cc(NS(=O)(=O)c4ccccc4Br)ccc3o2)cc1)c1ccccc1Br | 24 |  | 28 | 50 |  | 20 | 31 |  |  | > 200 | 
O=S(=O)(Nc1ccc(-c2nc3ccccc3o2)cc1)c1ccc(O)cc1 | 70 | > 100 | > 100 | 77 | > 100 | 93 | 81 | 78 | > 100 | > 200 | > 63
O=S(=O)(Nc1ccc(-c2nc3cc(NS(=O)(=O)c4cccc(F)c4)ccc3o2)cc1)c1cccc(F)c1 | 36 |  | 32 | 48 |  | 13 | 31 |  |  | > 200 | 
Nc1ccccc1S(=O)(=O)Nc1ccc(-c2nc3cc(NS(=O)(=O)c4ccccc4N)ccc3o2)cc1 | 34 |  | 25 | 58 |  | 17 | 51 |  |  | > 200 | 
